The values that follow come from ChEMBL document CHEMBL1124559, “Synthesis and antiviral activity of the enantiomeric forms of carba-5-iodo-2'-deoxyuridine and carba-(E)-5-(2-bromovinyl)-2'-deoxyuridine” (1989).

What all share (type): functional
The species named for experiment [1] is Oryctolagus cuniculus. Briefly: Antiviral activity against F strain of herpes simplex virus-1 in primary rabbit kidney cell cultures. An outline of the steps:
(§1)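 Confluent cell monolayers in microtiter trays infected with 100 CCID50 of virus (1 CCID50 = dose infecting 50% of cultures); after 1 h adsorption, residual virus removed and cultures incubated with varying compound concentrations. Cytopathogenicity scored once complete in untreated infected controls; value is concentration reducing virus-induced cytopathogenicity by 50%, averaged over three to four separate experiments.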

For experiment [2], the species on record is Oryctolagus cuniculus. The experiment in a line: Antiviral activity against G strain of herpes simplex virus-2 in primary rabbit kidney cell cultures. An outline of the steps:
as §1

The species entered for experiment [3] is Oryctolagus cuniculus. The experiment in a line: Antiviral activity against KOS strain of herpes simplex virus-1 in primary rabbit kidney cell cultures. Summed up: as §1
The species named for experiment [4] is Oryctolagus cuniculus. The experiment in a line: Antiviral activity against McIntyre strain of herpes simplex virus-1 in primary rabbit kidney cell cultures. An outline of the steps: as §1
The species entered for experiment [5] is Oryctolagus cuniculus. Briefly: Antiviral activity against Vaccinia virus in primary rabbit kidney cell cultures. Summed up: as §1
The species named for experiment [6] is Oryctolagus cuniculus. The experiment in a line: Minimum cytotoxic concentration required to cause a microscopically detectable alteration of rabbit kidney cell morphology. An outline of the steps:
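Cell cultures exposed to varying compound concentrations; value is concentration required to cause microscopically detectable alteration of cell morphology.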

Experiment [7] is filed under the species Oryctolagus cuniculus. Briefly: Antiviral activity against 196 strain of herpes simplex virus-2 in primary rabbit kidney cell cultures. An outline of the steps:
as §1

Experiment [8] is filed under the species Oryctolagus cuniculus. Briefly: Antiviral activity against Lyons strain of herpes simplex virus-2 in primary rabbit kidney cell cultures. An outline of the steps:
as §1

The species entered for experiment [9] is Oryctolagus cuniculus. Briefly: Antiviral activity against VMW 1837 strain of thymidine kinase deficient (TK-) herpes simplex virus-1 in primary rabbit kidney cell cultures. An outline of the steps: as §1
The species entered for experiment [10] is Oryctolagus cuniculus. The experiment in a line: Antiviral activity against Vesicular stomatitis virus in primary rabbit kidney cell cultures. Summed up: as §1
The species entered for experiment [11] is Oryctolagus cuniculus. Briefly: Antiviral activity against B2006 strain of thymidine kinase deficient (TK-) herpes simplex virus-1 in primary rabbit kidney cell cultures. An outline of the steps: as §1
[12] abbreviates: Oryctolagus cuniculus, read-out: MIC.

Molecules are shown by their SMILES. Converted amounts (≈) assume the structure as drawn. Where only a bound is given, the exact number is not on record here.

Take `O=c1[nH]c(=O)n([C@@H]2C[C@H](CO)[C@@H](O)C2)cc1I` (stereo in doubt; (-)): the MIC is 7 µg/mL (≈ 19.9 µM) in the experiment filed under Oryctolagus cuniculus [1]; 70 µg/mL (≈ 199 µM) in the experiment filed under Oryctolagus cuniculus [2]; 1 µg/mL (≈ 2.84 µM) in the experiment listed under Oryctolagus cuniculus [3]; 20 µg/mL (≈ 56.8 µM) in the experiment filed under Oryctolagus cuniculus [4]; above 400 µg/mL in the experiment filed under Oryctolagus cuniculus [5].

As to `O=c1[nH]c(=O)n([C@@H]2C[C@H](CO)[C@@H](O)C2)cc1I` (racemic), the MIC in the experiment listed under Oryctolagus cuniculus [1] came to 0.1 µg/mL (≈ 0.284 µM); in the experiment filed under Oryctolagus cuniculus [2] it was 20 µg/mL (≈ 56.8 µM); in the experiment filed under Oryctolagus cuniculus [3], 0.1 µg/mL (≈ 0.284 µM); in the experiment listed under Oryctolagus cuniculus [4], 0.1 µg/mL (≈ 0.284 µM); in the experiment listed under Oryctolagus cuniculus [5] it was 150 µg/mL (≈ 426 µM).

With `O=c1[nH]c(=O)n([C@H]2C[C@H](O)[C@@H](CO)O2)cc1/C=C/Br` [BRIVUDINE], the MCC in the experiment listed under Oryctolagus cuniculus [6] is above 400 µg/mL. Moreover, the MIC in the experiment listed under Oryctolagus cuniculus [7] stood at 70 µg/mL (≈ 210 µM); in the experiment listed under Oryctolagus cuniculus [1] (setting [12]) it was 0.02 µg/mL (≈ 0.06 µM); in the experiment listed under Oryctolagus cuniculus [2] (setting [12]) it was 2 µg/mL (≈ 6 µM); in the experiment filed under Oryctolagus cuniculus [3] (setting [12]), 0.01 µg/mL (≈ 0.03 µM); in the experiment listed under Oryctolagus cuniculus [8] it was 7 µg/mL (≈ 21 µM); in the experiment filed under Oryctolagus cuniculus [4] (setting [12]), 0.025 µg/mL (≈ 0.075 µM). Also, the MIC was above 400 µg/mL in the experiment filed under Oryctolagus cuniculus [9], 15 µg/mL (≈ 45 µM) in the experiment filed under Oryctolagus cuniculus [5] (setting [12]), above 400 µg/mL in the experiment filed under Oryctolagus cuniculus [10] and 150 µg/mL (≈ 450 µM) in the experiment listed under Oryctolagus cuniculus [11].

In turn, `O=c1[nH]c(=O)n([C@@H]2C[C@H](CO)[C@@H](O)C2)cc1I` (stereo in doubt; (+)) registered an MCC in the experiment listed under Oryctolagus cuniculus [6] above 400 µg/mL. Moreover, the MIC is above 400 µg/mL in the experiment filed under Oryctolagus cuniculus [7]; 0.07 µg/mL (≈ 0.199 µM) in the experiment filed under Oryctolagus cuniculus [1]; 10 µg/mL (≈ 28.4 µM) in the experiment filed under Oryctolagus cuniculus [2]; 0.07 µg/mL (≈ 0.199 µM) in the experiment filed under Oryctolagus cuniculus [3]; above 400 µg/mL in the experiment filed under Oryctolagus cuniculus [8]; 0.2 µg/mL (≈ 0.568 µM) in the experiment listed under Oryctolagus cuniculus [4]. The MIC in the experiment listed under Oryctolagus cuniculus [9] was above 400 µg/mL; in the experiment filed under Oryctolagus cuniculus [5], 40 µg/mL (≈ 114 µM); in the experiment filed under Oryctolagus cuniculus [10] it was above 400 µg/mL; in the experiment listed under Oryctolagus cuniculus [11], above 400 µg/mL.

Compound `O=c1[nH]c(=O)n([C@H]2C[C@H](O)[C@@H](CO)O2)cc1I` [IDOXURIDINE] came in with an MCC in the experiment listed under Oryctolagus cuniculus [6] above 400 µg/mL. Moreover, the MIC in the experiment listed under Oryctolagus cuniculus [7] is 2 µg/mL (≈ 5.65 µM); in the experiment listed under Oryctolagus cuniculus [1] (setting [12]), 0.07 µg/mL (≈ 0.198 µM); in the experiment filed under Oryctolagus cuniculus [2] (setting [12]) it was 0.4 µg/mL (≈ 1.13 µM); in the experiment filed under Oryctolagus cuniculus [3] (setting [12]), 0.1 µg/mL (≈ 0.282 µM); in the experiment filed under Oryctolagus cuniculus [8] it was 1 µg/mL (≈ 2.82 µM); in the experiment filed under Oryctolagus cuniculus [4] (setting [12]), 0.1 µg/mL (≈ 0.282 µM). Moreover, the MIC in the experiment listed under Oryctolagus cuniculus [9] is above 400 µg/mL; in the experiment listed under Oryctolagus cuniculus [5] (setting [12]), 0.2 µg/mL (≈ 0.565 µM); in the experiment filed under Oryctolagus cuniculus [10] it was above 400 µg/mL; in the experiment listed under Oryctolagus cuniculus [11] it was above 400 µg/mL.
